From ChEMBL document CHEMBL1806473, “Structure-based optimization of click-based histone deacetylase inhibitors” (Eur J Med Chem, 2011)

Experiments:
CCRF-CEM [1] = test: Antiproliferative activity against human CCRF-CEM cells by SRB assay; format: functional
In short: (§1)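 Tested in the NCI in vitro human tumor cell line screen, run by the National Cancer Institute. Each compound was given at five concentrations (100, 10, 1.0, 0.1 and 0.01 μM). GI50 is the drug concentration that reduces growth of treated cells to half that of control cells during drug incubation, judged from the SRB signal.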

HL-60(TB) = test: Antiproliferative activity against human HL-60(TB) cells by SRB assay; format: functional
In short: (§2)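 Tested in the NCI in vitro disease-oriented human tumour cell line screen, with screening performed by NCI. Growth was read by SRB signal over the drug incubation period at five concentrations: 100, 10, 1.0, 0.1 and 0.01 μM. GI50 is the concentration that reduces growth of treated cells to half that of control cells.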

K562 [2] = test: Antiproliferative activity against human K562 cells by SRB assay; format: functional; in short: as §1
MOLT-4 = test: Antiproliferative activity against human MOLT4 cells by SRB assay; format: functional; in short: as §1
SR = test: Antiproliferative activity against human SR cells by SRB assay; format: functional
In short: (§3)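 Cell growth was tested in the NIH in vitro disease-oriented human tumor cell line screen, which NCI ran for these compounds. Compounds were tested at five concentrations (100, 10, 1.0, 0.1 and 0.01 μM), and growth was read by SRB signal. GI50 is the drug concentration that reduces growth of treated cells to half that of control cells during drug incubation.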

A549 = test: Antiproliferative activity against human A549 cells by SRB assay; format: functional; in short: as §1
EKVX = test: Antiproliferative activity against human EKVX cells by SRB assay; format: functional; in short: as §1
HOP-62 = test: Antiproliferative activity against human HOP62 cells by SRB assay; format: functional; in short: as §1
HOP-92 [3] = test: Antiproliferative activity against human HOP92 cells by SRB assay; format: functional; in short: as §1
NCI-H226 = test: Antiproliferative activity against human NCI-H226 cells by SRB assay; format: functional; in short: as §1
NCI-H23 [4] = test: Antiproliferative activity against human NCI-H23 cells by SRB assay; format: functional; in short: as §1
NCI-H460 = test: Antiproliferative activity against human NCI-H460 cells by SRB assay; format: functional; in short: as §1
COLO 205 [5] = test: Antiproliferative activity against human COLO205 cells by SRB assay; format: functional; in short: as §1
HCT-15 [6] = test: Antiproliferative activity against human HCT15 cells by SRB assay; format: functional; in short: as §1
KM12 = test: Antiproliferative activity against human KM12 cells by SRB assay; format: functional; in short: as §1
SW-620 = test: Antiproliferative activity against human SW620 cells by SRB assay; format: functional; in short: as §3
SNB-19 = test: Antiproliferative activity against human SNB19 cells by SRB assay; format: functional; in short: as §1
U-251 = test: Antiproliferative activity against human U251 cells by SRB assay; format: functional; in short: as §3
Malme-3M [7] = test: Antiproliferative activity against human MALME-3M cells by SRB assay; format: functional; in short: as §1
M14 [8] = test: Antiproliferative activity against human M14 cells by SRB assay; format: functional; in short: as §1
MDA-MB-435 [9] = test: Antiproliferative activity against human MDA-MB-435 cells by SRB assay; format: functional; in short: as §1
UACC-257 [10] = test: Antiproliferative activity against human UACC257 cells by SRB assay; format: functional; in short: as §3
IGROV-1 [11] = test: Antiproliferative activity against human IGROV1 cells by SRB assay; format: functional; in short: as §1
OVCAR-4 [12] = test: Antiproliferative activity against human OVCAR4 cells by SRB assay; format: functional; in short: as §1
OVCAR-5 [13] = test: Antiproliferative activity against human OVCAR5 cells by SRB assay; format: functional; in short: as §1
SK-OV-3 = test: Antiproliferative activity against human SKOV3 cells by SRB assay; format: functional; in short: as §1
786-0 = test: Antiproliferative activity against human 786-0 cells by SRB assay; format: functional; in short: as §1
A498 [14] = test: Antiproliferative activity against human A498 cells by SRB assay; format: functional; in short: as §1
ACHN = test: Antiproliferative activity against human ACHN cells by SRB assay; format: functional; in short: as §1
CAKI-1 = test: Antiproliferative activity against human Caki1 cells by SRB assay; format: functional; in short: as §1
RXF 393 [15] = test: Antiproliferative activity against human RXF393 cells by SRB assay; format: functional; in short: as §1
TK-10 [16] = test: Antiproliferative activity against human TK10 cells by SRB assay; format: functional; in short: as §3
PC-3 = test: Antiproliferative activity against human PC3 cells by SRB assay; format: functional; in short: as §1
DU-145 [17] = test: Antiproliferative activity against human DU145 cells by SRB assay; format: functional; in short: as §1
MDA-MB-231 = test: Antiproliferative activity against human MDA-MB-231 cells by SRB assay; format: functional; in short: as §1
CCRF-CEM [18] = test: Cytotoxicity against human CCRF-CEM cells; format: cell-based
K562 [19] = test: Cytotoxicity against human K562 cells; format: cell-based
RPMI-8226 = test: Cytotoxicity against human RPMI8226 cells; format: cell-based; in short: as §2
HOP-92 [20] = test: Cytotoxicity against human HOP92 cells; format: cell-based
NCI-H23 [21] = test: Cytotoxicity against human NCI-H23 cells; format: cell-based
NCI-H322M = test: Cytotoxicity against human NCI-H322M cells; format: cell-based
COLO 205 [22] = test: Cytotoxicity against human COLO205 cells; format: cell-based; in short: as §2
HCT-116 = test: Cytotoxicity against human HCT116 cells; format: cell-based; in short: as §2
HCT-15 [23] = test: Cytotoxicity against human HCT15 cells; format: cell-based; in short: as §2
SF-268 = test: Cytotoxicity against human SF268 cells; format: cell-based; in short: as §2
LOX IMVI = test: Cytotoxicity against human LOXIMVI cells; format: cell-based
Malme-3M [24] = test: Cytotoxicity against human MALME-3M cells; format: cell-based; in short: as §2
M14 [25] = test: Cytotoxicity against human M14 cells; format: cell-based
MDA-MB-435 [26] = test: Cytotoxicity against human MDA-MB-435 cells; format: cell-based
SK-MEL-5 = test: Cytotoxicity against human SK-MEL-5 cells; format: cell-based
UACC-257 [27] = test: Cytotoxicity against human UACC257 cells; format: cell-based
In short: (§4)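 Screened by NCI in its in vitro disease-oriented human tumour cell line panel. Compounds tested at five concentrations (100, 10, 1.0, 0.1 and 0.01 μM). Growth read by sulforhodamine B (SRB) signal. GI50 is the concentration reducing growth of treated cells to half that of control cells during the drug incubation.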

IGROV-1 [28] = test: Cytotoxicity against human IGROV1 cells; format: cell-based
OVCAR-4 [29] = test: Cytotoxicity against human OVCAR4 cells; format: cell-based
OVCAR-5 [30] = test: Cytotoxicity against human OVCAR5 cells; format: cell-based; in short: as §2
A498 [31] = test: Cytotoxicity against human A498 cells; format: cell-based
RXF 393 [32] = test: Cytotoxicity against human RXF393 cells; format: cell-based; in short: as §2
TK-10 [33] = test: Cytotoxicity against human TK10 cells; format: cell-based; in short: as §4
UO-31 = test: Cytotoxicity against human UO31 cells; format: cell-based; in short: as §4
DU-145 [34] = test: Cytotoxicity against human DU145 cells; format: cell-based; in short: as §2
BT-549 = test: Cytotoxicity against human BT549 cells; format: cell-based
T47D = test: Cytotoxicity against human T47D cells; format: cell-based; in short: as §4

Compound `O=C(/C=C/c1ccc(CN(CCO)CCc2c[nH]c3ccccc23)cc1)NO` [DACINOSTAT] has a GI50 (CCRF-CEM [1]) of 251 nM, a GI50 (HL-60(TB)) of 249 nM and a GI50 (K562 [2]) of 550 nM. It also gave a GI50 (MOLT-4) of 311 nM, a GI50 (SR) of 2990 nM and a GI50 (A549) of 1090 nM. The GI50 (EKVX) was 1750 nM, the GI50 (HOP-62) was 502 nM and the GI50 (HOP-92 [3]) was 199 nM. For the same compound, the GI50 (NCI-H226) was 1410 nM, the GI50 (NCI-H23 [4]) was 1500 nM and the GI50 (NCI-H460) was 700 nM. The GI50 (COLO 205 [5]) was 1080 nM, the GI50 (HCT-15 [6]) was 2070 nM and the GI50 (KM12) was 1040 nM. It also gave a GI50 (SW-620) of 478 nM, a GI50 (SNB-19) of 1530 nM and a GI50 (U-251) of 773 nM. It also gave a GI50 (Malme-3M [7]) of 461 nM, a GI50 (M14 [8]) of 849 nM and a GI50 (MDA-MB-435 [9]) of 537 nM. It also gave a GI50 (UACC-257 [10]) of 393 nM, a GI50 (IGROV-1 [11]) of 187 nM and a GI50 (OVCAR-4 [12]) of 3210 nM. It also gave a GI50 (OVCAR-5 [13]) of 260 nM, a GI50 (SK-OV-3) of 524 nM and a GI50 (786-0) of 2380 nM. The GI50 (A498 [14]) was 1110 nM, the GI50 (ACHN) was 1100 nM and the GI50 (CAKI-1) was 619 nM. It also gave a GI50 (RXF 393 [15]) of less than 10 nM, a GI50 (TK-10 [16]) of 495 nM and a GI50 (PC-3) of 1300 nM. The GI50 (DU-145 [17]) was 580 nM, the GI50 (MDA-MB-231) was 1960 nM and the LC50 (CCRF-CEM [18]) was greater than 100000 nM. The LC50 (K562 [19]) was greater than 100000 nM, the LC50 (RPMI-8226) was greater than 100000 nM and the LC50 (HOP-92 [20]) was 68200 nM. For the same compound, the LC50 (NCI-H23 [21]) was greater than 100000 nM, the LC50 (NCI-H322M) was greater than 100000 nM and the LC50 (COLO 205 [22]) was 50400 nM. It also gave an LC50 (HCT-116) of 51200 nM, an LC50 (HCT-15 [23]) of 56400 nM and an LC50 (SF-268) of 92100 nM. It also gave an LC50 (LOX IMVI) of 6040 nM, an LC50 (Malme-3M [24]) of 82000 nM and an LC50 (M14 [25]) of 93800 nM. For the same compound, the LC50 (MDA-MB-435 [26]) was 28800 nM, the LC50 (SK-MEL-5) was 4020 nM and the LC50 (UACC-257 [27]) was 44800 nM. For the same compound, the LC50 (IGROV-1 [28]) was 48900 nM, the LC50 (OVCAR-4 [29]) was greater than 100000 nM and the LC50 (OVCAR-5 [30]) was 38900 nM. The LC50 (A498 [31]) was 5880 nM, the LC50 (RXF 393 [32]) was 15300 nM and the LC50 (TK-10 [33]) was greater than 100000 nM. For the same compound, the LC50 (UO-31) was 52800 nM, the LC50 (DU-145 [34]) was greater than 100000 nM and the LC50 (BT-549) was 85600 nM. It also gave an LC50 (T47D) greater than 100000 nM.
